From ChEMBL document CHEMBL3596136, “Design, synthesis and biological evaluation of paralleled Aza resveratrol-chalcone compounds as potential anti-inflammatory agents for the treatment of acute lung injury” (Bioorg Med Chem Lett, 2015)
Active and inactive are the calls of the source. The calls are words filed in the database; no cut-off is given here.

What was measured:
RAW264.7 [1] = assay: Anti-inflammatory activity in mouse RAW264.7 cells assessed as inhibition of LPS-induced IL6 production at 10 mM pre-incubated for 10 mins before LPS stimulation for 24 hrs by ELISA method; type: functional, cell-based; settings: in the assay text read “pre-incubated for 30 mins” for “pre-incubated for 10 mins”
How it was run: (§1)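 RAW 264.7 macrophages pretreated with compound for 30 min, then stimulated with LPS for 24 h. TNF-α and IL-6 in culture medium measured by ELISA and normalized to total protein. Expressed as percent of LPS group; mean ± SEM of 3 independent experiments.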

RAW264.7 [2] = assay: Anti-inflammatory activity in mouse RAW264.7 cells assessed as inhibition of LPS-induced TNFalpha production at 10 mM pre-incubated for 10 mins before LPS stimulation for 24 hrs by ELISA method; type: functional, cell-based; settings: in the assay text read “pre-incubated for 30 mins” for “pre-incubated for 10 mins”; how it was run: as §1
RAW264.7 [3] = assay: Anti-inflammatory activity in mouse RAW264.7 cells assessed as inhibition of LPS-induced IL6 production pre-incubated for 10 mins before LPS stimulation for 24 hrs by ELISA method; type: functional, cell-based; settings: in the assay text read “pre-incubated for 30 mins” for “pre-incubated for 10 mins”
How it was run: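 RAW 264.7 macrophages pretreated for 30 min at 1, 2.5, 5 and 10 µM, then given LPS (0.5 µg/mL) for 24 h. IL-6 in medium measured by ELISA, normalized to total protein, and expressed as percent of LPS. Concentration-response used for IC50; 3 independent experiments.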

[4] = Toxicity against human HL7702 cells assessed as reduction in cell survival at 10 uM incubated for 24 hrs by MTT assay; type: cell-based; settings: l02, 24 h
How it was run: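 HL-7702 normal hepatic cells treated at 10 µM for 24 h. Viability measured by MTT.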

RAW264.7 [5] = assay: Anti-inflammatory activity in mouse RAW264.7 cells assessed as inhibition of LPS-induced IL6 production pre-incubated for 30 mins before LPS stimulation for 24 hrs by ELISA method
Mus musculus [6] = assay: Anti-inflammatory activity in C57BL/6 mouse model of LPS-induced acute lung injury assessed as reduction in lung wet/dryweight ratio at 20 mg/kg for 1 week dosed before LPS instillation for 6 hrs; type: functional, organism-based
How it was run: (§2)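 ALI model in mice: one-week pretreatment at 20 mg/kg, then intratracheal LPS instillation (5 mg/kg). After 6 h, animals anaesthetized and killed. Lung wet/dry weight ratio determined. Total cell count and total protein concentration measured in bronchoalveolar lavage fluid.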

Mus musculus [7] = assay: Anti-inflammatory activity in C57BL/6 mouse model of LPS-induced acute lung injury assessed as reduction in protein level in bronchoalveolar lavage fluid at 20 mg/kg for 1 week dosed before LPS instillation for 6 hrs by BCA protein assay; type: functional, organism-based; how it was run: as §2
Mus musculus [8] = assay: Anti-inflammatory activity in C57BL/6 mouse model of LPS-induced acute lung injury assessed as reduction in total cel count at 20 mg/kg for 1 week dosed before LPS instillation for 6 hrs; type: functional, organism-based; how it was run: as §2
Mus musculus [9] = assay: Anti-inflammatory activity in C57BL/6 mouse model of LPS-induced acute lung injury assessed as reduction in TNFalpha level in bronchoalveolar lavage fluid at 20 mg/kg for 1 week dosed before LPS instillation for 6 hrs; type: functional, organism-based
How it was run: (§3)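 LPS-induced ALI in mice. Pretreatment at 20 mg/kg for one week, then intratracheal LPS (5 mg/kg). Animals killed 6 h later. BALF and serum collected and TNF-α measured in each.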

Mus musculus [10] = organism: Mus musculus; assay: Anti-inflammatory activity in C57BL/6 mouse model of LPS-induced acute lung injury assessed as reduction in lung airspace inflammation […] by hematoxylin and eosin staining method; type: functional, organism-based
How it was run: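 Lung tissue taken 6 h after tracheal LPS instillation (5 mg/kg) in mice given or not given treatment. Sections stained with hematoxylin and eosin and examined by light microscopy for inflammatory cell infiltration, interstitial edema and alveolar septal thickening.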

Mus musculus [11] = assay: Anti-inflammatory activity in C57BL/6 mouse model of LPS-induced acute lung injury assessed as reduction in serum TNFalpha level at 20 mg/kg for 1 week dosed before LPS instillation for 6 hrs; type: functional, organism-based; how it was run: as §3
Mus musculus [12] = assay: Anti-inflammatory activity in C57BL/6 mouse model of LPS-induced acute lung injury assessed as reduction in lung CD68-stained macrophages level at 20 mg/kg for 1 week dosed before LPS instillation for 6 hrs by immunohistochemistry method; type: functional, organism-based
How it was run: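 Lung sections from mice killed 6 h after intratracheal LPS, with or without pretreatment. Macrophages detected by immunohistochemistry for the marker CD68.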

BEAS-2B [13] = assay: Anti-inflammatory activity in human BEAS2B cells assessed as LPS-induced IL-1beta mRNA expression incubated for 6 hrs by RT-qPCR method; type: functional, cell-based
How it was run: (§4)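 Beas-2B cells exposed to LPS (1.0 µg/mL) for 6 h, with or without compound. IL-1β, IL-6, IL-33 and TNF-α mRNA quantified by RT-qPCR. Results expressed as percent of LPS control.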

BEAS-2B [14] = assay: Anti-inflammatory activity in human BEAS2B cells assessed as LPS-induced IL6 mRNA expression incubated for 6 hrs by RT-qPCR method; type: functional, cell-based; how it was run: as §4
BEAS-2B [15] = assay: Anti-inflammatory activity in human BEAS2B cells assessed as LPS-induced IL33 mRNA expression incubated for 6 hrs by RT-qPCR method; type: functional, cell-based; how it was run: as §4
BEAS-2B [16] = assay: Anti-inflammatory activity in human BEAS2B cells assessed as LPS-induced TNFalpha mRNA expression incubated for 6 hrs by RT-qPCR method; type: functional, cell-based; how it was run: as §4

Row | Structure (SMILES) | inhibition (RAW264.7 [1]) | inhibition (RAW264.7 [2]) | also measured
1 | COc1ccc(C(=O)/C=C/c2cc(OC)c(OC)c(OC)c2)cc1/N=C/c1ccc(O)cc1O | Active |  | 
2 | COc1ccccc1/C=C/C(=O)c1ccc(OC)c(/N=C/c2cccc(OC)c2O)c1 | Active | Active | 
3 | COc1ccc(C(=O)/C=C/c2cc(OC)c(OC)c(OC)c2)cc1/N=C/c1ccc(Cl)cc1Cl | Active |  | 
4 | COc1ccc(C(=O)/C=C/c2ccccc2Br)cc1/N=C/c1cccc(OC)c1O | Active | Active | 
5 | COc1ccc(C(=O)/C=C/c2cc(OC)c(OC)c(OC)c2)cc1/N=C/c1ccccc1Br | Active | Active | inhibition (RAW264.7 [3]): Dose-dependent effect; Activity [4]: Non-toxic; IC50 (RAW264.7 [5]): 4.8 µM
6 | COc1ccc(C(=O)/C=C/c2cccc(Br)c2)cc1/N=C/c1cccc(OC)c1O | Active | Active | 
7 | COc1ccc(C(=O)/C=C/c2ccccc2C(F)(F)F)cc1/N=C/c1cccc(OC)c1O | Active | Active | 
8 | COc1ccc(C(=O)/C=C/c2cc(OC)c(OC)c(OC)c2)cc1/N=C/c1cc2c(cc1Br)OCO2 | Active |  | 
9 | COc1ccc(C(=O)/C=C/c2ccc(OC)c(OC)c2)cc1/N=C/c1cccc(OC)c1O | Active |  | 
10 | COc1ccc(C(=O)/C=C/c2cc(OC)c(OC)c(OC)c2)cc1/N=C/c1cccc(O)c1O | Active | Active | inhibition (RAW264.7 [3]): Dose-dependent effect; Activity [4]: Non-toxic; inhibition (Mus musculus [6]): Active; inhibition (Mus musculus [7]): Active; inhibition (Mus musculus [8]): Active; inhibition (Mus musculus [9]): Active; inhibition (Mus musculus [10]): Active; inhibition (Mus musculus [11]): Active; inhibition (Mus musculus [12]): Active; inhibition (BEAS-2B [13]): Active; inhibition (BEAS-2B [14]): Active; inhibition (BEAS-2B [15]): Active; inhibition (BEAS-2B [16]): Active; IC50 (RAW264.7 [5]): 1.8 µM
11 | COc1ccc(Br)c(/C=N/c2cc(C(=O)/C=C/c3cc(OC)c(OC)c(OC)c3)ccc2OC)c1 | Active |  | 
12 | COc1ccc(C(=O)/C=C/c2ccc(Br)cc2)cc1/N=C/c1cccc(OC)c1O | Active | Active | 
13 | COc1ccc(C(=O)/C=C/c2ccc(C(F)(F)F)cc2)cc1/N=C/c1cccc(OC)c1O | Active | Active | 
14 | COc1cc(OC)c(/C=C/C(=O)c2ccc(OC)c(/N=C/c3cccc(OC)c3O)c2)c(OC)c1 | Active |  | 
15 | CCN(CC)c1ccc(/C=N/c2cc(C(=O)/C=C/c3cc(OC)c(OC)c(OC)c3)ccc2OC)c(O)c1 | Active |  | 
16 | Oc1ccc(/C=C/c2cc(O)cc(O)c2)cc1 | Active | Active | inhibition (Mus musculus [11]): Active; inhibition (Mus musculus [12]): Active
17 | COc1ccc(C(=O)/C=C/c2cc(OC)c(OC)c(OC)c2)cc1/N=C/c1ccc(O)c(Br)c1 | Active | Active | inhibition (RAW264.7 [3]): Dose-dependent effect; Activity [4]: Non-toxic; IC50 (RAW264.7 [5]): 3.6 µM
18 | COc1ccc(C(=O)/C=C/c2cc(OC)c(OC)c(OC)c2)cc1/N=C/c1cccc(OC)c1O | Active | Active | IC50 (RAW264.7 [3]): 2.8 µM; inhibition (RAW264.7 [3]): Dose-dependent effect; Activity [4]: Non-toxic
19 | COc1ccc(C(=O)/C=C/c2cc(OC)c(OC)c(OC)c2)cc1/N=C/c1ccccc1O | Active |  | inhibition (RAW264.7 [3]): Dose-dependent effect; Activity [4]: Non-toxic; IC50 (RAW264.7 [5]): 3.6 µM
20 | COc1ccc(C(=O)/C=C/c2ccc3ccccc3c2)cc1/N=C/c1cccc(OC)c1O | Active |  | 
